# Data: ChEMBL document CHEMBL1138492, “Conformationally constrained analogues of diacylglycerol (DAG). 31. Modulation of the biological properties of diacylgycerol lactones (DAG-lactones) containing rigid-rod acyl groups separated from the core lactone by spacer units of different lengths” (J Med Chem, 2009)
# Activity calls are given as the source filed them. No cut-off for these calls is given here.
# Key:
# [1] = target: T1, Protein kinase C delta type (Homo sapiens, UniProt Q05655); assay: Displacement of [3H]PDBu form human PKCdelta in presence of plasma membrane lipid mimetic mixture
# In short: (§1)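 [3H]PDBu competition on individual recombinant human PKC isozymes in 100 μg/mL total lipid mimicking the plasma-membrane inner leaflet (PC/PE/PS/PI/cholesterol 12:35:22:9:21); ID50 fitted to a sigmoidal competition curve, Ki = ID50/(1 + L/Kd); three independent determinations, mean ± SEM.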
# Target sequence in this assay (Q05655 whole entry): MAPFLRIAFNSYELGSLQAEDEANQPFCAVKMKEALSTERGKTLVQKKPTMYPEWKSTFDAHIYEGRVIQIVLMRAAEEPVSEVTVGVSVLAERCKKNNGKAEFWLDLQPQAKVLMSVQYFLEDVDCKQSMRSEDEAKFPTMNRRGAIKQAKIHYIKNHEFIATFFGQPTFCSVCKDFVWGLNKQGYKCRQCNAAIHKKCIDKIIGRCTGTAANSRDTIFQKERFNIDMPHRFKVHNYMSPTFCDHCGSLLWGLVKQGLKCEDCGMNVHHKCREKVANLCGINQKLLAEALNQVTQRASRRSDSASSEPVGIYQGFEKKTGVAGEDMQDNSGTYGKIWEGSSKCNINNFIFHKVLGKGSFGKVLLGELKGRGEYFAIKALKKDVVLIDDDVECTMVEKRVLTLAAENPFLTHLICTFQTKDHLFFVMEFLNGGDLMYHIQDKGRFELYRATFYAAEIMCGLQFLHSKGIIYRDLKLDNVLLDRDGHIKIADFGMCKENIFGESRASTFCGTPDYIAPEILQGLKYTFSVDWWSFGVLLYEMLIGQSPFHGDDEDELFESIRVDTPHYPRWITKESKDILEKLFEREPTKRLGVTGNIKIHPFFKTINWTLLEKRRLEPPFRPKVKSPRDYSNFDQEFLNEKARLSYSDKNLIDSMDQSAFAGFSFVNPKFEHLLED
# [2] = target: T2, Protein kinase C epsilon type (Homo sapiens, UniProt Q02156); assay: Displacement of [3H]PDBu form human PKCepsilon in presence of plasma membrane lipid mimetic mixture; in short: as §1
# T2 sequence (Q02156 whole entry): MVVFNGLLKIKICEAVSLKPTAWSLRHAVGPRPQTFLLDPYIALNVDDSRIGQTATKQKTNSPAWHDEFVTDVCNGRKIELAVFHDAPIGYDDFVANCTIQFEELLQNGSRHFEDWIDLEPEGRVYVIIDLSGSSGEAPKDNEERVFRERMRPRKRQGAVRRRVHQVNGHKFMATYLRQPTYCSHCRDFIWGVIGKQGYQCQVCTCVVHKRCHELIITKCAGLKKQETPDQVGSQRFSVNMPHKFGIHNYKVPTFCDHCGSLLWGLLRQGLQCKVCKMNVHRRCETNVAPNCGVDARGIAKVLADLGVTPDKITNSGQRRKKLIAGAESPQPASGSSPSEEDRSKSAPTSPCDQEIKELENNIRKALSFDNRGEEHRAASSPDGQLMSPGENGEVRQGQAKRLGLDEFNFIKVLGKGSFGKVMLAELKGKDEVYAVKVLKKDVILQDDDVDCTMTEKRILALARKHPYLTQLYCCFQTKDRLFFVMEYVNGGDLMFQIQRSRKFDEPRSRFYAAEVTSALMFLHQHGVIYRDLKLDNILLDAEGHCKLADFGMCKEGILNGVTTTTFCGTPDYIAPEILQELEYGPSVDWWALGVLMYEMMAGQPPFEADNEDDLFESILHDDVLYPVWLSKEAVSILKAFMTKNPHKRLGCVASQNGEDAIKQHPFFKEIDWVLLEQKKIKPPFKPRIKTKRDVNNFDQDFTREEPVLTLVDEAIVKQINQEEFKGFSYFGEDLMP
# LNCaP = assay: Induction of apoptosis in human LNCAP cells after 48 hrs by flow cytometry relative to PMA; type: functional, cell-based
# In short: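 LNCaP cells in RPMI-1640/10% FBS, plated at ~60% confluency, treated with a concentration series for 48 h alongside 1 μM PMA; stained with YO-PRO-1 (1 μM final, 20 min, 4 °C, dark) then 7-AAD (5 μg/mL final, 10 min) and analyzed by flow cytometry; YO-PRO-1-positive cells taken as apoptotic, % of total; three experiments.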
# [3] = target: T3, Protein kinase C alpha type (Homo sapiens, UniProt P17252); assay: Activation of GFP-tagged PKCalpha expressed in CHO cells assessed as isozyme translocation from cytosol to plasma membrane at 10 uM by confocal microscopy; type: cell-based
# In short: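 GFP-PKCα transiently transfected (Lipofectamine) into CHO cells grown in F12-K with 10% FBS; cells given 10 μM compound and redistribution followed over time by confocal microscopy (488 nm argon excitation), images every 30 s; kinetics of plasma-membrane translocation scored from four independent experiments.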
# [4] = target: T1, Protein kinase C delta type; assay: Activation of GFP-tagged PKCdelta expressed in CHO cells assessed as isozyme translocation from cytosol to internal membrane at 10 uM by confocal microscopy; type: cell-based
# In short: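 CHO cells in F12-K/10% FBS transiently transfected with GFP-PKCδ, exposed to 10 μM compound; confocal imaging at 488 nm every 30 s after addition; relative localization to plasma, nuclear and internal membranes scored semi-quantitatively (+ marks) over three independent experiments.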
# Target sequence in this assay (Q05655 whole entry, looked up): as the sequence (Q05655 whole entry) above
# [5] = Membrane binding affinity to synthetic dimyristoylphosphatidylcholine/polydiacetylene vesicles assessed as increase in fluorescence chromatic response by fluorescence spectroscopy; type: physicochemical
# In short: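 DMPC/10,12-tricosadiynoic acid vesicles polymerized at 254 nm for 30 s, used at 0.5 mM total lipid in 50 mM Tris, pH 8; compounds in DMSO mixed with vesicles before buffer addition; fluorescence read at 485/555 nm excitation/emission, expressed as % of fully transformed red vesicles over a dose range.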
# [6] = target: T3, Protein kinase C alpha type; assay: Displacement of [3H]PDBu form human PKCalpha in presence of phosphatidylserine
# In short: (§2)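 Recombinant human PKC isozyme, single isozyme per assay, with 100 μg/mL phosphatidylserine; competition of unlabeled ligand against [20-3H]PDBu binding; ID50 from least-squares sigmoidal fit, converted to Ki = ID50/(1 + L/Kd), L being free [3H]PDBu at ID50; mean ± SEM of three independent experiments.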
# [7] = target: T4, Protein kinase C beta type (Homo sapiens, UniProt P05771); assay: Displacement of [3H]PDBu form human PKCbeta in presence of phosphatidylserine; in short: as §2
# [8] = target: T5, Protein kinase C gamma type (Homo sapiens, UniProt P05129); assay: Displacement of [3H]PDBu form human PKCgamma in presence of phosphatidylserine; in short: as §2
# [9] = target: T1, Protein kinase C delta type; assay: Displacement of [3H]PDBu form human PKCdelta in presence of phosphatidylserine; in short: as §2
# Target sequence in this assay (Q05655 whole entry): as the sequence (Q05655 whole entry) above
# [10] = target: T2, Protein kinase C epsilon type; assay: Displacement of [3H]PDBu form human PKCepsilon in presence of phosphatidylserine; in short: as §2
# [11] = target: T3, Protein kinase C alpha type; assay: Displacement of [3H]PDBu form human PKCalpha in presence of plasma membrane lipid mimetic mixture; in short: as §1
# [12] = target: T4, Protein kinase C beta type; assay: Displacement of [3H]PDBu form human PKCbeta in presence of plasma membrane lipid mimetic mixture; in short: as §1
# [13] = target: T5, Protein kinase C gamma type; assay: Displacement of [3H]PDBu form human PKCgamma in presence of plasma membrane lipid mimetic mixture; in short: as §1
# T4 sequence (P05771 whole entry): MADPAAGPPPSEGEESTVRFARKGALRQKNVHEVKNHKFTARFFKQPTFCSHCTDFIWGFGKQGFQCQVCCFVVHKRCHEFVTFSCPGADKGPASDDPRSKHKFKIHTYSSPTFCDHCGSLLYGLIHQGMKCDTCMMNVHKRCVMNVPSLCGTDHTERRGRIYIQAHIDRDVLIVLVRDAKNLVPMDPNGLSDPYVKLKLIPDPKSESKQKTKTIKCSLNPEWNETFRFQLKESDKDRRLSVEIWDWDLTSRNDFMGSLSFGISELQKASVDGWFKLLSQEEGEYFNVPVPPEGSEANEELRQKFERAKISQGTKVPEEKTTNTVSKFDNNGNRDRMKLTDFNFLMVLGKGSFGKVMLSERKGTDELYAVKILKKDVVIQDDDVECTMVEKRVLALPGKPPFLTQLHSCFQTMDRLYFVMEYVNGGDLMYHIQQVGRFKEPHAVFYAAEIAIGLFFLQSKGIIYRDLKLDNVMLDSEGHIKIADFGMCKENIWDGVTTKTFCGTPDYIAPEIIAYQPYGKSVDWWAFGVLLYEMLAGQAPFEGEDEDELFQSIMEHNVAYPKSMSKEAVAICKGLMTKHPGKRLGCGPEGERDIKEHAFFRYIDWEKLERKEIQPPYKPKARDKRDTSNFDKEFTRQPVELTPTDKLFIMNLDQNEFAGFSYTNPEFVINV
Ki [1] [nM],Ki [2] [nM],Activity [3],Activity [4],Activity [5],Ki [6] [nM],Ki [7] [nM],Ki [8] [nM],Ki [9] [nM],Ki [10] [nM],Ki [11] [nM],Ki [12] [nM],Ki [13] [nM],SMILES,Activity (LNCaP)
47.7,147,Active,Active,Active,38,76,50.8,46.4,268,165,100,140,CC(C)=C1CC(CO)(COC(=O)COc2ccc(C#Cc3ccc(C)cc3)cc2)OC1=O (stereo unspecified),Active
2.74,8.3,Active,,Active,6,4.1,6.2,5.4,10,15.8,12.6,15.7,CC(C)=C1CC(CO)(COC(=O)c2ccc(C#Cc3ccc(C)cc3)cc2)OC1=O (stereo unspecified),
31.3,78.7,Active,Active,Active,20.8,57,35,35.8,153,143,66,78,CC(C)=C1CC(CO)(COC(=O)CCOc2ccc(C#Cc3ccc(C)cc3)cc2)OC1=O (stereo unspecified),
11.6,31.9,Active,,Active,19.5,15.2,12.3,11.9,37.9,76,43.8,31.7,CC(C)=C1CC(CO)(COC(=O)CCCOc2ccc(C#Cc3ccc(C)cc3)cc2)OC1=O (stereo unspecified),
